Measurements from the EternaBench riboswitch data.

Test system: MS2 coat protein
Test: apparent Kd, MS2 coat protein; higher = weaker binding; RNA-MaP array; FMN 200 µM where present
In short: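 The apparent Kd is the median of filtered binding-curve fits, one per cluster, to green signal normalised to red-channel RNA signal and control-cluster median Fmax. The clusters were on Illumina sequencing chips, and stalled E. coli RNA polymerase had transcribed the designs on them. Titration used SNAP-549-labelled MS2 coat protein from 0.7 or 1.5 nM, doubling to 3 µM, without and then with constant ligand, in 100 mM Tris-HCl pH 7.5, 80 mM KCl, 4 mM MgCl2, BSA, DTT, yeast tRNA and Tween-20.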

[1] = designed as: OFF switch for flavin mononucleotide, no ligand
[2] = ligand present: flavin mononucleotide, designed as: OFF switch for flavin mononucleotide
[3] = designed as: ON switch for flavin mononucleotide, no ligand
[4] = ligand present: flavin mononucleotide, designed as: ON switch for flavin mononucleotide

Sequence	apparent Kd [1]	apparent Kd [2]	apparent Kd [3]	apparent Kd [4]
UGAGCCUCGUGAGGAUAUACAUGAGGAUCACCCAUGUAAUAAAUCCAACGGAGGAAACUCCGAAUGUAGAAGGCACGAGGCUCA	0.0181 µM	0.0643 µM		
UGUCGGAGCAGAGGAUAUUACAUGAGGAUCACCCAUGUAUGAACCAUUAGCUGGAAACAGCAAUGUAAGAAGGCUGCUCCGACA	0.00537 µM	0.0104 µM		
GUCGAAGCUGUACCAGUCGACGGUCAGGAUAUACAUGAGGAUCACCCAUGUGCUAUUGAUACUAUGUAGAAGGGACCCACCGCA	0.0106 µM	0.0112 µM		
GUUUCGUGAGGAUAUGUGGCUUCGAUCGUGCGAACGAGGCUACAGAAGGCACAUGAGGAUCACCCAUGUUCCUC	0.0374 µM	0.481 µM		
GGUGUCAUCGAGAAGGCCUCAACAUGAGGAUCACCCAUGUUGUAAUAUGGGAGGAUAUCGAUGAUACAGCUACGUUUCGUAGCC			0.0207 µM	0.00623 µM
AAUAGUUCCGAGGAUAUAUCUCCACCGUGGGUGGUAGAAGGCGGGACAUGAGGAUCACCCAUGUACAAAUUCUC	0.0752 µM	0.0981 µM		
CCAUUCAGAGGAUAUGCGCAUAGAUAAGACUUUUUUUCUUAACAUGAGGAUCACCCAUGUAGAAGGCUGUACCC	0.0216 µM	0.0194 µM		
UGUUGUAUUACAGGAUAUCUAUUAGUAUUAUUUAGAGAAGGGUAUUCACAUGAGGAUCACCCAUGUAUAUACGAGGAAGUUGUG			0.0469 µM	0.0484 µM
UUGUUGUAUGUAGGAUAUGCAUAUUAUUAUUAUGCAGAAGGACAUGAGGAUCACCCAUGUAUAUUAUUAUUAUAUAUUAUAUAU	0.03 µM	0.0493 µM		
CUAUAGAUAUCAGGAUAUCUAUUUCCAACAUGAGGAUCACCCAUGUUGAGGAUCACCCAUGUAAAGGAGAAGGGAUAUCUAUAG			0.0691 µM	0.0164 µM
UUUAAUCGAAACAUGAGGAUCACCCAUGUGUUGUAAUUAACAUAGGAUAUUUGUAUGCUUUUGUAAGAGAAGGAUGAUAAUACU			0.0212 µM	0.0161 µM
ACAUGAGAGUUAGGAUAUCUUGUACCUACAUGUGACAUGAGGAUCACCCAUGUGGUAAGUAUGAGGGAGAAGGAACAGAUAUGU			0.0439 µM	0.0339 µM
GCUAGAGCAGGAUAUCUAGAUCCACACAUGAGGAUCACCCAUGUACAGUCGAAAGACUGAAGAGAAGGGCUCUAGC	0.0697 µM	0.0927 µM		
ACCUCACAUGAGGAUCACCCAUGUCAGGAUAUUCAAACAGGCGGAACUCCGCCUUCUCGAAGAAGGGACAUUAA	0.0162 µM	0.0724 µM		
AAAUAGUUAGGAUAUACAUGAGGAUCACCCAUGUGGACUGAUGGCGAUUAAUUUAGUGGUAGAAGGGACUCAAA	0.0439 µM	0.0499 µM		
AUCCUGCGAGGAUAUACAUAGUUUUUUUCGUUUUGACUCGAACAUGAGGAUCACCCAUGUAGAAGGUGCUUCAC	0.0595 µM	0.056 µM		
UUUAUACAUGAGGAUCACCCAUGUUAGGAUAUGGCUUUAAUGCCGCCGUCAUUAUCCGCCAGAAGGGACGUGUC	0.0322 µM	0.0304 µM		
UAUUGAUAAUAUUUUCACAUGAGGAUCACCCAUGUCGCUCGACAGGAUAUAUUUUAUUUGUUUAAGUAGAAGGGUCGCAGAUUU			0.143 µM	0.109 µM
GGAUGACAAAGUCAUCCAAUACGAACAUGAGGAUCACCCAUGUAGGAUAUGCAACACAAAGUGUUGCAGAAGGACAUGUGUCUU	0.0304 µM	0.136 µM		
GUAGCAUUAUAAGGAUAUUCAUACCGGAAACGGACAUGAGGAUCACCCAUGUGGCGAAAGCCUUGGGAGAAGGUAUUGUGCUAC			0.402 µM	0.0246 µM
GCAGCUAAUGCAGGAUAUCAGCACGUGUAGUGCUGAGAAGGGCACAUGAGGAUCACCCAUGUGAUCAAUCAAUGUUAAUGCUGC	0.00943 µM	0.0383 µM		
CAGAAGUCAGGAUAUGCAUGGCGGGACUUGCGUCGUGGCGUGCAGAAGGGACAUGAGGAUCACCCAUGUAAAGC	0.0509 µM	0.0512 µM		
CGUGCUAUGUAGAAGGCAGAUCUGAUUCAGAUCUGAGGAUAUACAUGAGGAUCACCCAUGUUAUGCACCAGCACGAGAGUGCAC		0.0115 µM		
UACAUAAAUGAAGGAUAUCGAUAUCCAACAUGAGGAUCACCCAUGUUGAGGAUCACCCAUGUAAAUGAGAAGGUUAACAUAACU			0.0705 µM	0.0735 µM
GUCAGCUCGUGAGGAUAUACAUGUGCUGGAGACAGCACUAUUAAGUUCACAUGAGGAUCACCCAUGUAGAAGGCACGAGCUGAU	0.0159 µM	0.0208 µM		
GUAGCUAUUAUUAUACAUGAGGAUCACCCAUGUUACAUGUGUAAGGAUAUUGAAGUUAUUAUUAUCAAGAAGGUACUAUGCUAC			0.0155 µM	0.00871 µM
AAAAGUCGAGGAUAUGCAAAAUGAUUGCGAAAGCAAUCAAAACAUGAGGAUCACCCAUGUAGAAGGCGACAAAA	0.0213 µM	0.0139 µM		
UAAGAGCGAGGAUAUACGUCGCUGGUCCGGAUGGACGCAUGACAUGAGGAUCACCCAUGUAGAAGGCGCAAAAC	0.0229 µM	0.0733 µM		

Sequence	apparent Kd [1]	apparent Kd [2]	apparent Kd [3]	apparent Kd [4]
GUCGAAACCAUACUAGUCGACGGUCAGGAUAUACAUGAGGAUCACCCAUGUGCUAUUGAUACUAUGUAGAAGGGACCCACCGCA	0.015 µM	0.0246 µM		
UUGUUGUAUGUAGGAUAUGCAUAUUAUUAUUAUGCAGAAGGACAUGAGGAUCACCCAUGUAUGUUAUUAUUAUGUGUUAUGUGU	0.044 µM	0.0715 µM		
GGAGCAGGGUGAGGAUAUGUAAAAUUCGAAAGGACAGAAGGCACUUAACCAACAUGAGGAUCACCCAUGUAGGCGACGGCACCA			0.03 µM	0.0218 µM
CUGUGACGGUGCGCAAGUGGACGGAGAAGGGUCACAUGAGGAUCACCCAUGUGGGCCUGCUAUUGACAGGAUAUCCGUUCGUAC	0.00594 µM	0.00646 µM		
CGCAAUGAUAGAGGAUAUGUUUUACAUGAGGAUCACCCAUGUGUACAUGGAUUAAUAUAUAAGUAACAGAAGGCUAUUCAUGCG	0.0167 µM	0.0152 µM		
CUCAUGUGAGGAUAUGUGAUCUGCUUUCUGUGUAGAUGAUCACAGAAGGCACAUGAGGAUCACCCAUGUAGAUC	0.0706 µM	0.0296 µM		
UUGAUUAUACAAGGAUAUCUAUUGUAAUUUCGUCUUACAUGAGGAUCACCCAUGUUAAUAUUUUUAGAGAAGGUGUAUUUUCAG			0.0399 µM	0.0259 µM
CGCUAGUCAGGAUAUACGAACAUGUCAAAAGACGUGAAGGGACAUGAGGAUCACCCAUGUAGAAGGGACUAGCC	0.0328 µM	0.115 µM		
CGAGCUGCUGUGAGGAUAUACCUAUGGAUGCGUGGGUAGAAGGCACAUGAGGAUCACCCAUGUCCUGCAGCUCG	0.0421 µM	0.241 µM		
CUAUAUAUAUGAGGAUAUCUAUAUCCAACAUGAGGAUCACCCAUGUUGAGGAUCACCCAUGUAAAGGAGAAGGCAUAUAUAUAG			0.0432 µM	0.0149 µM
CGCUGUAACGCAGGAUAUGCAUUGGAUUACAAUGCAGAAGGGCGAUUACAUGAGGAUCACCCAUGUGUAAACAGUGAAGAAGAG			0.22 µM	0.0412 µM
GUGGUGCGUAUACGUGGAUGUACAUGAGGAUCACCCAUGUAAGAGGAUAUGCGGAUACUAGCUCAGCAGAAGGCUUACAAAUGA	0.0231 µM	0.0921 µM		
GAUUGUGAAGGAUAUACUGGAGGAGUGCGAUAGAAGCACGAACAUGAGGAUCACCCAUGUAGAAGGUCAGGAGU	0.0345 µM	0.0215 µM		
GUCAGCUCGUGAGGAUAUACAACACUGCUUCGGCAGUCUAUUAAGAUCACAUGAGGAUCACCCAUGUAGAAGGCACGAGCUGAU	0.0149 µM	0.292 µM		
GCAGCAAUCUAAUACAUGAGGAUCACCCAUGUCGAGAGAUAUGAGGAUAUGCAUCUGAAGAAGAUGCAGAAGGCAUUGUGCUGC			0.0107 µM	0.00648 µM
CUGGUUAGUCAGGAUAUCGUGUGGGUAAUUGUACGAGAAGGGACGACAUGAGGAUCACCCAUGUGGUCUUUGGG	0.0248 µM	0.0562 µM		
ACGCUUUGGGAGAAGGUACGUUAAUUUUUUUCCACAUGAGGAUCACCCAUGUAAGGAUAUCCCGUCGUUAAAUAGGCUACAGCA	0.00959 µM	0.00937 µM		
CCUCCACAUGAGGAUCACCCAUGUCAGGAUAUCGUGUGUGCGUUUUCGGUCUUUCGCGCGAGAAGGGACGACUG	0.0302 µM	0.033 µM		
ACAUGAGGAUCACCCAUGUAGAGUGAAGAAGGUAGAUACUUAUGACUCUCCCAUGUACAUAGGACUGAGGAUAUUCUAAUAAUU			0.0234 µM	0.0189 µM
AAGAAGGACGCAGGAUAUCCAGGACCUCCCGCAGGAGAAGGGCGAGACAUGAGGAUCACCCAUACAUGAGGAUCACCCAUGUAG	0.0173 µM	0.0185 µM		
GUUCUUCCUGUAAGGAUAUCCAUGUAUCAGUUUAUGGAGAAGGUACAUGAGGAUCACCCAUGUCACCCGCGUUA	0.0201 µM	0.0461 µM		
UAUUAGAUCCGAGGAUAUCCUUAUUAGAAACAUGAGGAUCACCCAUGUAAAGGGAAUUAUUUGUAGGAGAAGGCGGAUUUAGUU			0.0675 µM	0.0529 µM
ACAUGUAAUGUAGGAUAUUUUACACAUGAGGAUCACCCAUGUGACCAGAGGCUUUGCUAUGAGUAAAAGAAGGGUAUGUACAUG	0.0618 µM	0.0604 µM		
AGUCGGAGCAGAGGAUAUACAUGAGGAUCACCCAUGUAAUAAAGUGAAGCCUGGAAACAGGUAAUGUAGAAGGCUGCUCCGACA	0.011 µM	0.0847 µM		
GUGGUUGUCGUAGGAUAUGUAGGAUAUUCCUACAUGAGGAUCACCCAUGUUCGCAUGGAAGAAGGACAGAAGGACGAUGACCAG			0.801 µM	0.0227 µM
AGCAUGUGAGGAUAUGCGGACUCCGGUAAAUCUGGAGUCCAGUAGAAGGCACAUGAGGAUCACCCAUGUGAUAA	0.0983 µM	0.0832 µM		
UAGUGAUUGCAAGGAUAUGCUUGUGUUUUAUUUUUUUUAAUAUCUAACAUGAGGAUCACCCAUGUGCAGAAGGUGCUUGAUUUG			0.0478 µM	0.0488 µM
